Results: ChEMBL document CHEMBL1128416, “Synthesis and evaluation of 6,7-dihydroxy-2,3,4,8,9,13b-hexahydro-1H- benzo[6,7]cyclohepta[1,2,3-ef][3]benzazepine, 6,7-dihydroxy- 1,2,3,4,8,12b-hexahydroanthr[10,4a,4-cd]azepine, and 10-(aminomethyl)-9,10- dihydro-1,2-dihydroxyanthracene as conformationally restricted analogs of …” (J Med Chem, 1995)

Columns and labels:
Conditions in all cases: Striatum; Membrane
[1] = biological target: D(2) dopamine receptor (Rattus norvegicus) (UniProt P61169); assay: Binding affinity towards Dopamine receptor D2 by displacing [3H]spiperone radio-ligand in rat striatal membranes by using radioligand competition assay.; format: cell membranes
Summary of the method: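 Same rat striatal membrane preparation as the D1 assay: HEPES/MgCl2 buffer, pH 7.4, 37 °C incubation, filtration and scintillation counting. [3H]spiperone was the radioligand, competed with increasing test concentrations. IC50 derived from the displacement data.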

[2] = biological target: D(1A) dopamine receptor (Rattus norvegicus) (UniProt P18901)
[3] = biological target: D(1A) dopamine receptor (Rattus norvegicus) (UniProt P18901); assay: Binding affinity to the dopamine receptor D1 by displacing [3H]-SCH- 23390 radio-ligand in rat striatal membranes by using radioligand competition assay.; format: cell membranes
Summary of the method: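 Striata from male Sprague-Dawley rats (200–400 g), fresh or stored at -70 °C. Homogenized in ice-cold 50 mM HEPES with 4.0 mM MgCl2, pH 7.4, washed twice by centrifugation at 27000g, and resuspended at ~2.0 mg wet weight/mL. Membranes were incubated with 0.3 nM [3H]SCH 23390 and increasing test concentrations for 15 min at 37 °C. Nonspecific binding defined with 1 μM SCH 23390. Filtered, scintillation counted, IC50 derived.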

D(2) dopamine receptor (Rattus norvegicus), sequence (P61169 whole entry): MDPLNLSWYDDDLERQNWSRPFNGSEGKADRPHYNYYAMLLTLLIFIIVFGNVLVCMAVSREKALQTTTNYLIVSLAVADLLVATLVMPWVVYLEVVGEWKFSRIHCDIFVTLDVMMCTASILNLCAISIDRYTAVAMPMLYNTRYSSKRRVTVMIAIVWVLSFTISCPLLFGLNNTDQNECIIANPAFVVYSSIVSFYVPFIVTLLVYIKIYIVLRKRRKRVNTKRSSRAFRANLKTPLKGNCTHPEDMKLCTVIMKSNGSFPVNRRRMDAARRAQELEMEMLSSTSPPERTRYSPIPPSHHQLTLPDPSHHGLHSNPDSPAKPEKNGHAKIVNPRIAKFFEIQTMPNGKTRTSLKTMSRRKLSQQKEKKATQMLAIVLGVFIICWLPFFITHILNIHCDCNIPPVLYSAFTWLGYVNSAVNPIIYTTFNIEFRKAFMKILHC
D(1A) dopamine receptor (Rattus norvegicus), sequence (P18901 whole entry): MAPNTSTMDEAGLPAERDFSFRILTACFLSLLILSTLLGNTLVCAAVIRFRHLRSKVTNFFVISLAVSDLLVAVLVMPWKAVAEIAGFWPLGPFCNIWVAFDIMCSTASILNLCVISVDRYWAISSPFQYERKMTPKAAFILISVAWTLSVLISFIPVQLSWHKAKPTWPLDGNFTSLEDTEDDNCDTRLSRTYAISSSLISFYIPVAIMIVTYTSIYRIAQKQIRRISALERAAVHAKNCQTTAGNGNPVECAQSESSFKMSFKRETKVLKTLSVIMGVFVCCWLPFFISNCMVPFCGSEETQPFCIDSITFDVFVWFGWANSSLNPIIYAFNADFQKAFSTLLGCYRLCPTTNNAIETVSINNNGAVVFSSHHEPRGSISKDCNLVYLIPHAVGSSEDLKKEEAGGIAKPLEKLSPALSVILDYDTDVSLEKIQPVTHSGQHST

With `Oc1cc2c(cc1O)[C@H]1c3ccccc3CN[C@@H]1CC2` the K0.5 [1] was 29 nM and the K0.5 [2] was 2.4 nM.
`Oc1cc2c3c(c1O)Cc1ccccc1C3CNCC2` (stereo not given) gave a K0.5 [3] of 590 nM and a K0.5 [1] of 1250 nM.
In the case of `NCC1c2ccccc2Cc2c1ccc(O)c2O` (stereo not given), the K0.5 [3] is reported as > 2500 nM and the K0.5 [1] is reported as > 2500 nM.
Molecule `Oc1cc2c3c(c1O)CCc1ccccc1C3CNCC2` (stereo not given) has a K0.5 [3] of 372 nM and a K0.5 [1] of 2150 nM.
`Oc1cc2c(cc1O)[C@@H](c1ccccc1)CNCC2` showed a K0.5 [3] of 11.1 nM and a K0.5 [1] of 1870 nM.
